The text below walks through data of ChEMBL document CHEMBL3632529, “1,2,3-Triazole pharmacophore-based benzofused nitrogen/sulfur heterocycles with potential anti-Moraxella catarrhalis activity” (2015).

Type in all cases: functional
For one assay, the system named is Staphylococcus aureus. Put plainly: Antibacterial activity against Staphylococcus aureus ATCC 29213 after overnight incubation by broth microdilution method. A digest of the protocol: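 Colonies were grown on Mueller Hinton agar and suspended directly to give 5 × 10⁴ cfu/well. MIC was by CLSI broth microdilution with double dilutions of compound and azithromycin as the reference. Read-out was visual after overnight incubation at 37 °C in ambient air.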
Background: Broth dilution looks for growth in wells or tubes with falling amounts of substance.

The subject of the next assay is Escherichia coli. Put plainly: Antibacterial activity against Escherichia coli ATCC 25922 after overnight incubation by broth microdilution method. A digest of the protocol:
(§1)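 MIC per CLSI standard broth microdilution, with azithromycin as the reference antibiotic. Compounds were tested as double dilutions. Inocula were made by direct colony suspension at 5 × 10⁴ cfu/well. MIC was read visually after overnight incubation at 37 °C in ambient air.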

The subject of a further assay is Streptococcus pneumoniae. As to the kind of experiment: Antibacterial activity against Streptococcus pneumoniae ATCC 49619 after overnight incubation by broth microdilution method. A digest of the protocol:
(§2)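 Streptococci were grown on Mueller-Hinton agar with 5% sheep blood. CLSI broth microdilution MIC used double dilutions, with azithromycin as the reference. The test medium was modified by substituting 5% horse serum for lysed horse blood. Direct colony suspension inocula gave 5 × 10⁴ cfu/well. Growth was read visually after overnight incubation at 37 °C in ambient air.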

For another assay, the system named is Haemophilus influenzae. As to the kind of experiment: Antibacterial activity against Haemophilus influenzae ATCC 49247 after overnight incubation by broth microdilution method. The essentials: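 Bacteria were grown on Mueller Hinton chocolate agar. MIC was then determined by CLSI broth microdilution, with azithromycin as the reference and compounds as double dilutions. Inocula were prepared by direct colony suspension at 5 × 10⁴ cfu/well. Plates were read visually after overnight incubation at 37 °C in ambient air.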

A further assay concerns Streptococcus pyogenes. As to the kind of experiment: Antibacterial activity against Streptococcus pyogenes ATCC 700294 after overnight incubation by broth microdilution method. A digest of the protocol:
as §2

For a further assay, the system named is Moraxella catarrhalis. As to the kind of experiment: Antibacterial activity against Moraxella catarrhalis ATCC 23246 after overnight incubation by broth microdilution method. A digest of the protocol: as §1

≈ marks a conversion by molar mass, not a printed value.

As to `Clc1ccc(-n2cc(Cn3cnc4ccccc43)nn2)cc1`, the MIC in the assay on Staphylococcus aureus was more than 128 mg/L; in the assay with Escherichia coli it was more than 128 mg/L; against Streptococcus pneumoniae it was more than 128 mg/L; against Haemophilus influenzae, more than 128 mg/L; with Streptococcus pyogenes, more than 128 mg/L; against Moraxella catarrhalis, 0.5 mg/L (≈ 1.61 µM).
As to `FC(F)(F)c1ccc(-n2cc(Cn3cnc4ccccc43)nn2)cc1`, the MIC with Staphylococcus aureus is more than 128 mg/L; against Escherichia coli, more than 128 mg/L; against Streptococcus pneumoniae, more than 128 mg/L; with Haemophilus influenzae it was more than 128 mg/L; with Streptococcus pyogenes it was more than 128 mg/L; in the assay on Moraxella catarrhalis, 16 mg/L (≈ 46.6 µM).
On to `Cc1nc2ccccc2n1Cc1cn(-c2ccc(C(F)(F)F)cc2)nn1`, for which the MIC is more than 128 mg/L against Staphylococcus aureus; more than 128 mg/L with Escherichia coli; more than 128 mg/L with Streptococcus pneumoniae; more than 128 mg/L in the assay on Haemophilus influenzae; more than 128 mg/L against Streptococcus pyogenes; 64 mg/L (≈ 179 µM) in the assay on Moraxella catarrhalis.
Take `Fc1ccc(-n2cc(Cn3cnc4ccccc43)nn2)cc1`: the MIC in the assay with Staphylococcus aureus is more than 128 mg/L; in the assay with Escherichia coli it was more than 128 mg/L; with Streptococcus pneumoniae, more than 128 mg/L; with Haemophilus influenzae, more than 128 mg/L; in the assay with Streptococcus pyogenes, more than 128 mg/L; with Moraxella catarrhalis it was 1 mg/L (≈ 3.41 µM).
In the case of `Fc1ccccc1-n1cc(Cn2cnc3ccccc32)nn1`, the MIC in the assay on Staphylococcus aureus was more than 128 mg/L; against Escherichia coli, more than 128 mg/L; with Streptococcus pneumoniae it was more than 128 mg/L; in the assay with Haemophilus influenzae it was more than 128 mg/L; in the assay on Streptococcus pyogenes, more than 128 mg/L; in the assay on Moraxella catarrhalis it was 128 mg/L (≈ 436 µM).
Take `Clc1cc(Cl)cc(-n2cc(Cn3cnc4ccccc43)nn2)c1`: the MIC against Staphylococcus aureus was more than 128 mg/L; with Escherichia coli, more than 128 mg/L; in the assay with Streptococcus pneumoniae, more than 128 mg/L; with Haemophilus influenzae it was more than 128 mg/L; in the assay with Streptococcus pyogenes, more than 128 mg/L; with Moraxella catarrhalis it was 16 mg/L (≈ 46.5 µM).
On to `Cc1ccc2nc(-c3ccc(NCc4cn(-c5ccc(F)cc5)nn4)cc3)sc2c1`, for which the MIC was more than 128 mg/L against Staphylococcus aureus; more than 128 mg/L in the assay with Escherichia coli; more than 128 mg/L with Streptococcus pneumoniae; more than 128 mg/L against Haemophilus influenzae; more than 128 mg/L in the assay with Streptococcus pyogenes; 128 mg/L (≈ 308 µM) in the assay on Moraxella catarrhalis.
Regarding `Cc1ccc2nc(-c3ccc(NCc4cn(-c5ccc(Cl)cc5)nn4)cc3)sc2c1`, the MIC with Staphylococcus aureus is more than 128 mg/L; against Escherichia coli it was more than 128 mg/L; in the assay on Streptococcus pneumoniae it was more than 128 mg/L; in the assay on Haemophilus influenzae, more than 128 mg/L; in the assay with Streptococcus pyogenes, more than 128 mg/L; against Moraxella catarrhalis, 64 mg/L (≈ 148 µM).
Take `Cc1ccc2nc(-c3ccc(NCc4cn(Cc5cc(=O)oc6cc(O)ccc56)nn4)cc3)sc2c1`: the MIC against Staphylococcus aureus, in the assay with Escherichia coli, in the assay with Streptococcus pneumoniae, in the assay on Haemophilus influenzae and with Streptococcus pyogenes was more than 128 mg/L throughout.
Turning to `CC[C@H]1OC(=O)[C@H](C)[C@@H](O[C@H]2C[C@@](C)(OC)[C@@H](O)[C@H](C)O2)[C@H](C)[C@@H](O[C@@H]2O[C@H](C)C[C@H](N(C)C)[C@H]2O)[C@](C)(O)C[C@@H](C)CN(C)[C@H](C)[C@@H](O)[C@]1(C)O` [AZITHROMYCIN], the MIC in the assay with Staphylococcus aureus came to 2 mg/L (≈ 2.67 µM); in the assay on Escherichia coli, 8 mg/L (≈ 10.7 µM); in the assay with Streptococcus pneumoniae it was 0.25 mg/L (≈ 0.334 µM); against Haemophilus influenzae, 2 mg/L (≈ 2.67 µM); in the assay with Streptococcus pyogenes, 0.125 mg/L (≈ 0.167 µM); against Moraxella catarrhalis, 0.25 mg/L (≈ 0.334 µM).
